Results as given in ChEMBL document CHEMBL1123290, “Synthesis, antimalarial activity, and quantitative structure-activity relationships of tebuquine and a series of related 5-[(7-chloro-4-quinolinyl)amino]-3-[(alkylamino)methyl] [1,1'-biphenyl]-2-ols and N omega-oxides” (1986).

How the values were obtained:
Type in all cases: functional
[1] = tested on: Plasmodium berghei; test: Change in mean survival time of Plasmodium berghei infected mice (Mus musculus) on 1.25 mg/kg subcutaneous dose
[2] = tested on: Plasmodium berghei; test: Difference in mean survival time of Plasmodium berghei infected mice (Mus musculus) after 10 mg/kg subcutaneous dose
[3] = tested on: Plasmodium berghei; test: Change in mean survival time of Plasmodium berghei infected mice (Mus musculus) after […] subcutaneous dose
[4] = tested on: Plasmodium berghei; test: Change in mean survival time for control (average 6.2 days) versus treated mice (Mus musculus) after 20 mg/kg subcutaneous dose
[5] = tested on: Plasmodium berghei; test: Change in mean survival time for control (average 6.2 days) versus treated mice (Mus musculus) after 320 mg/kg subcutaneous dose
[6] = tested on: Plasmodium berghei; test: Change in mean survival time for control (average 6.2 days) versus treated mice (Mus musculus) after 40 mg/kg subcutaneous dose
[7] = tested on: Plasmodium berghei; test: Change in mean survival time of Plasmodium berghei infected mice (Mus musculus) after 5 mg/kg subcutaneous dose
[8] = tested on: Plasmodium berghei; test: Change in mean survival time in control (average 6.2 days) versus treated mice (Mus musculus) after 80 mg/kg subcutaneous dose
[9] = tested on: Plasmodium berghei; test: (§1) Change in mean survival time for control (average 6.2 days) versus treated mice (Mus musculus) 72 hrs after […] subcutaneous dose
[10] = tested on: Plasmodium berghei; test: as §1; remark: listed apart in the source
[11] = tested on: Mus musculus; test: Antimalarial activity of compound administered as a single subcutaneous dose of 10mg/kg, 72 hrs post infection measured as number of mice (Mus musculus) surviving at 60 days post infection
How it was run: (§2)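 Mice were infected with a normal drug-sensitive Plasmodium berghei strain. At 72 h postinfection each received one subcutaneous dose of compound dissolved or suspended in peanut oil, in five-mouse groups per dose. The read-out was the number of mice alive at 60 days postinfection, which were scored as cured.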

[12] = tested on: Plasmodium berghei; test: Antimalarial activity as 60-day survivors in Plasmodium berghei infected mice (Mus musculus) after single 160mg/kg subcutaneous dose 72 hr post infection; how it was run: as §2
[13] = tested on: Plasmodium berghei; test: Antimalarial activity as 60-day survivors in infected mice (Mus musculus) after single 20 mg/kg subcutaneous dose 72hr post infection; how it was run: as §2
[14] = tested on: Plasmodium berghei; test: Antimalarial activity as 60-day survivors in infected mice (Mus musculus) after single 320mg/kg subcutaneous dose 72 hr post infection; how it was run: as §2
[15] = tested on: Mus musculus; test: Antimalarial activity, administered as a single subcutaneous dose of 40 mg/kg, 72 hrs post infection measured as number of mice (Mus musculus) surviving at 60 days post infection; how it was run: as §2
[16] = tested on: Mus musculus; test: Antimalarial activity, administered as a single subcutaneous dose of 640 mg/kg, 72 hrs post infection measured as number of mice (Mus musculus) surviving at 60 days post infection; how it was run: as §2
[17] = tested on: Mus musculus; test: Antimalarial activity, administered as a single subcutaneous dose of 80 mg/kg, 72 hrs post infection measured as number of mice (Mus musculus) surviving at 60 days post infection; how it was run: as §2
[18] = tested on: Plasmodium berghei; test: Antimalarial activity in primary screen
[19] = tested on: Plasmodium berghei; test: Change in mean survival time for control (average 6.2 days) versus treated mice (Mus musculus) 72 hrs after 5 mg/kg subcutaneous dose
[20] = tested on: Plasmodium berghei; test: Change in mean survival time for control (average 6.2 days) versus treated mice (Mus musculus) 72 hrs after 640 mg/kg subcutaneous dose
[21] = tested on: Plasmodium berghei; test: Change in mean survival time for control (average of 6.2 days) versus treated mice (Mus musculus) 72 hrs after 80 mg/kg subcutaneous dose
[22] = tested on: Plasmodium berghei; test: Change in mean survival time for control (average 6.2 days) versus treated mice (Mus musculus) 72 hrs after 10 mg/kg subcutaneous dose
[23] = tested on: Plasmodium berghei; test: Change in mean survival time for control (average 6.2 days) versus treated mice (Mus musculus) 72 hrs after 160 mg/kg subcutaneous dose
[24] = tested on: Plasmodium berghei; test: Change in mean survival time for control (average 6.2 days) versus treated mice (Mus musculus) 72 hrs after […] subcutaneous dose
[25] = tested on: Plasmodium berghei; test: Change in mean survival time for control (average 6.2 days) versus treated mice (Mus musculus) 72 hrs after 20 mg/kg subcutaneous dose
[26] = tested on: Plasmodium berghei; test: Change in mean survival time for control (average 6.2 days) versus treated mice (Mus musculus) 72 hrs after 320 mg/kg subcutaneous dose
[27] = tested on: Plasmodium berghei; test: Difference in mean survival time in mice (Mus musculus) (control = 6.2 days) after single 40mg/kg subcutaneous dose 72hr post infection
[28] = tested on: Mus musculus; test: Antimalarial activity of compound administered as a single subcutaneous dose of 5mg/kg, 72-h postinfection measured as number of mice (Mus musculus) surviving at 60 days postinfection; how it was run: as §2
[29] = tested on: Plasmodium berghei; test: Change in mean survival time for control (average 6.2 days) versus treated mice (Mus musculus) after 160 mg/kg subcutaneous dose
[30] = tested on: Mus musculus; test: Delta MST, difference in mean survival time of the control mice (an average of 6.2 days) from the mean survival time of the treated mice after a single dose of (mg/kg sc) 1.25
[31] = tested on: Mus musculus; test: Antimalarial activity of compound administered as a single subcutaneous dose of 40 mg/kg, 72-h postinfection measured as number of mice (Mus musculus) surviving at 60 days postinfection; how it was run: as §2

Row | SMILES | Delta MST [1] [days] | Delta MST [2] [days] | Delta MST [3] [days] | Delta MST [4] [days] | Delta MST [5] [days] | Delta MST [6] [days] | Delta MST [7] [days] | Delta MST [8] [days] | Delta MST [10] [days] | No. of mice cured [11] | No. of mice cured [12] | No. of mice cured [13] | No. of mice cured [14] | No. of mice cured [15] | No. of mice cured [16] | No. of mice cured [17] | Delta MST [19] [days] | Delta MST [23] [days] | Delta MST [24] [days] | Delta MST [25] [days] | also measured
1 | CN(C)Cc1cc(Nc2cc[n+]([O-])c3cc(Cl)ccc23)cc(-c2ccc(Cl)cc2)c1O | 0 | 17.8 | 5 | 27.8 | 17.9 | 26.3 | 17.6 | 21.9 | 0 | 1 | 5 | 3 | 3 | 3 | 1 | 3 | – | – | – | – | Delta MST [9]: 20.7 days
2 | CCN(CC)Cc1cc(Nc2ccnc3cc(Cl)ccc23)cc(-c2cccc(F)c2)c1O | – | – | – | – | – | – | – | – | 0.4 | – | 3 | 2 | 1 | 3 | 3 | 2 | 5.6 | 14.8 | 1.8 | 23.6 | ED30 [18]: 12.4 mg/kg; Delta MST [20]: 15.8 days; Delta MST [21]: 12.8 days; Delta MST [22]: 23.2 days; Delta MST [26]: 13.8 days; Delta MST [27]: 25.1 days; No. of mice cured [28]: 1
3 | CC(C)(C)NCc1cc(Nc2cc[n+]([O-])c3cc(Cl)ccc23)cc(-c2ccc(Cl)cc2)c1O | 0 | 26.3 | 0.2 | 28.9 | 13.9 | 24.9 | 11.4 | 20.6 | – | 1 | 3 | 4 | 4 | 4 | 4 | 2 | – | – | – | – | Delta MST [29]: 13.4 days; Delta MST [30]: 0; Delta MST [9]: 13.9 days; No. of mice cured [28]: 1
4 | CCC(C)NCc1cc(Nc2cc[n+]([O-])c3cc(Cl)ccc23)cc(-c2ccc(Cl)cc2)c1O (stereo not drawn) | 0 | 7.2 | 1.6 | 22.6 | 17.1 | 21.3 | 3.6 | 23.6 | – | – | 4 | 3 | 3 | 2 | 3 | 3 | – | – | – | – | Delta MST [29]: 14.6 days; Delta MST [30]: 0
5 | CC(C)(C)NCc1cc(Nc2ccnc3cc(Cl)ccc23)cc(-c2ccc(Cl)cc2)c1O [TEBUQUINE] | – | – | – | – | – | – | – | – | 0.3 | 2 | 2 | 3 | 1 | 4 | – | 3 | 11.4 | 14.9 | 2.3 | 14.9 | Delta MST [20]: 17.1 days; Delta MST [26]: 16.4 days; Delta MST [27]: 19.9 days; No. of mice cured [28]: 1
6 | CCC(C)NCc1cc(Nc2ccnc3cc(Cl)ccc23)cc(-c2ccc(Cl)cc2)c1O (stereo not drawn) | – | – | – | – | – | – | – | – | 0.2 | – | – | 3 | 1 | – | – | 3 | 11 | 14.2 | 2 | 21 | Delta MST [21]: 14 days; Delta MST [22]: 23.6 days; Delta MST [26]: 12.5 days; Delta MST [27]: 15 days; No. of mice cured [31]: 4
